# SENP8 block-1 – SENP8 protease inhibitors, primary screen, biochemical, luminescence. purified SENP8, Z-RLRGG-aminoluciferin cleavage. inhibition, % at 10 µM. 1.2% of 330,000 active. AID 2540, 2010; in the data active = inhibition above about 50%
# SENP8 block-2 – human SENP8 protease inhibitors, primary screen, biochemical, fluorescence, Nedd8 protein substrate, uHTS; Sentrin-specific protease 8 (Homo sapiens), Q96LD8; recombinant SENP8; inhibition, % at 20 µM; 0.64% of 360,000 active; in the data active = inhibition mostly above about 40%, no sharp cut-off; inactive = mostly below about 27%
# HSP90 refold inh – HSP90 inhibitors, primary screen, cell lysate, luminescence. 0.91% of 290,000 active. Rabbit reticulocyte lysate, luciferase refolding luminescence, 3 h. Heat shock protein HSP 90 (rabbit reticulocyte lysate; luciferase refolding). AID 1789, 2009. inhibition, % at 5.6 µM;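 active = inhibition above the screen-wide mean plus 3 SD, computed separately per campaign, cut at about 16% in these data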;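 also: 0% = DMSO wells and 100% = 60 µM geldanamycin wells; inhibitors lower the luminescence because luciferase stays unfolded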
# SENP1 inh – human SENP1 catalytic domain inhibitors, primary screen, biochemical, FRET, uHTS; recombinant SENP1 catalytic domain, CyPet-SUMO1-YPet FRET cleavage; 0.21% of 360,000 active; inhibition, % at 10 µM;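 active = inhibition at least 30% at 10 µM, raw YFP signal under a set limit, fluorescence ratio 0.5 to 1.5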;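 also: 0% = enzyme with DMSO and 100% = no enzyme wells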
#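 Test system: human SENP1 catalytic domain; medium: Tris pH 8 buffer plus EDTA, NaCl, BME, BSA, NP40, catalase; incubation: 50 min reaction at room temperature; technique: FRET, CFP and YFP emission; controls: no-enzyme low control and enzyme-plus-DMSO high control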
# SENP6 inh – SENP6 protease inhibitors, primary screen, biochemical, luminescence, uHTS. Recombinant SENP6 catalytic domain, aminoluciferin luminescence. inhibition, % at 10 µM. 1.8% of 330,000 active. AID 2599, 2010;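 active = inhibition above about 50% at the single tested dose, limit read from the data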;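 also: plate controls were DMSO wells with enzyme for no effect and DMSO wells lacking enzyme for full effect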
# SENP7 block – SENP7 protease inhibitors, primary screen, biochemical, luminescence, uHTS; Sentrin-specific protease 7 (Homo sapiens), Q9BQF6; recombinant SENP7, Z-RLRGG-aminoluciferin luminescence, 40 min; inhibition, % at 5 µM; 1.5% of 330,000 active;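 active = inhibition above about 50% at the single test dose, limit read from the data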;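 also: plate controls were DMSO with enzyme for no effect and no enzyme buffer wells for full effect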
# Target sequence (Q9BQF6 706-1050 limits assumed): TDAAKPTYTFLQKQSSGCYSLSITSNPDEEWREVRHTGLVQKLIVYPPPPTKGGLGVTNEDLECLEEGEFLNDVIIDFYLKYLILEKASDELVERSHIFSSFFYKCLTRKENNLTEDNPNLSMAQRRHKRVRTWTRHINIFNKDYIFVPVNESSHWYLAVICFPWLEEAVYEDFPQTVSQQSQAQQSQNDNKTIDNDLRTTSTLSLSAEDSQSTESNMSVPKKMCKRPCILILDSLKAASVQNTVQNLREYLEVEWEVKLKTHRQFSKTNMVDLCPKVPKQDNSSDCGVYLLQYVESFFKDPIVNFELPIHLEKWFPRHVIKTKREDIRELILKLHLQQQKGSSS
# SENP8 confirm – SENP8 protease inhibitors, retest, confirmation, biochemical, luminescence, single concentration; shares compounds with SENP7 block; Recombinant SENP8, Z-RLRGG-aminoluciferin luminescence, 60 min; inhibition, % at 12.5 µM; 40% of 6,200 active;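 active = mean inhibition across replicates above about 50%, limit read from the data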
# SENP6 confirm – SENP6 protease inhibitors, confirmation, biochemical, luminescence, single concentration | shares compounds with SENP7 block | recombinant SENP6, Z-RLRGG-aminoluciferin luminescence | inhibition, % at 12.5 µM | 58% of 6,200 active | AID 488915, 2010
# SENP7 confirm – SENP7 protease inhibitors, retest, confirmation, biochemical, luminescence, single concentration. inhibition, % at 12.5 µM. 69% of 6,200 active. AID 488917, 2010. recombinant SENP7, Z-RLRGG-aminoluciferin luminescence, 40 min. shares compounds with SENP7 block
# Casp3 select – caspase-3 protease inhibitors, confirmation, selectivity assay for SENP inhibitor project, biochemical, single concentration | purified caspase-3, Z-DEVD-aminoluciferin luminescence, 60 min | 60% of 6,200 active | inhibition, % at 12.5 µM | shares compounds with SENP7 block;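 active = mean inhibition above about 50%, limit read from the data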;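 also: plate controls were enzyme with DMSO for no effect and wells without caspase-3 for full effect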
# Target sequence (P42574 28-227 limits assumed): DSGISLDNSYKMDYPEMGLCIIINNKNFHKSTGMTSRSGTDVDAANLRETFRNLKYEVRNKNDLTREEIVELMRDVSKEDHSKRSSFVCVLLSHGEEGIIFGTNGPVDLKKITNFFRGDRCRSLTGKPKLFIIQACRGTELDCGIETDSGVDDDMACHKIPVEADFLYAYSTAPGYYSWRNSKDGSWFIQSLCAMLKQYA
# Luc interf – interferes with luciferase luminescence in SENP counter-screen; shares compounds with SENP7 block; Pre-incubated SENP8/Z-RLRGG-aminoluciferin, luciferase luminescence interference; inhibition, % at 12.5 µM; 39% of 6,200 active; AID 488919;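 active = mean inhibition above about 50% when retested at one dose, limit read from the data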;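 also: plate controls were DMSO wells with completed reaction for no effect and substrate without enzyme for full effect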
# The depositor's hits bear a star; i = inactive; . = no result shown. An excerpt weighted towards active compounds, which were near 2.9% of everything screened.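 The calls were made as follows, unless noted: active = mean inhibition above about 50% in the one-dose retest (limit read from the data); inactive = the rest.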
SMILES,SENP8 block-1,SENP8 block-2,HSP90 refold inh,SENP1 inh,SENP6 inh,SENP7 block,SENP8 confirm,SENP6 confirm,SENP7 confirm,Casp3 select,Luc interf
CCc1cc(=O)oc2c3c(cc(OCC(=O)NCc4ccncc4)c12)OC(C)(C)CC3,8.5,-206.4,-1.1,-0.4,51.6*,-3.1,9.4,7.3,1.3,-1.7,-4.4
Cc1ccccc1C(=O)NCC(=O)OC(C)C(=O)NCc1ccco1 (stereo not given),6.5,4.6,.,2.2,-1.3,4.0,.,.,.,.,.
COc1cc2sc3cc(NCc4ccc5c(c4)OCO5)ccc3c(=O)c2cc1OC,44.3,-494.2,.,-23.8,-24.7,70.1*,-23.7,-13.8,-3.1,7.0,18.3
COc1ccc(-c2nc(C#N)c(NCCc3ccccc3)o2)cc1OC,57.4*,i,-0.2,-0.6,72.5*,58.8*,6.5,66.0*,90.4*,56.1*,58.7*
O=C(O)C1(Cc2nc3ccccc3[nH]2)CCCC1,8.8,11.0,1.4,-0.8,-1.7,4.2,.,.,.,.,.
Cc1ccc(CNS(=O)(=O)c2ccc(-n3cccn3)cc2)cc1,.,10.8,.,0.8,.,.,.,.,.,.,.
O=C(CSc1nc2ccc(NC(=O)CSc3nnnn3-c3ccccc3)cc2s1)Nc1ccccc1,-4.5,-7.4,2.5,-3.8,-10.3,-0.6,.,.,.,.,.
O=C(Nc1ccc(NC(=O)C2CC2)nc1)c1ccccn1,4.5,2.7,10.4,1.7,54.8*,51.7*,29.9,34.7,61.4*,69.7*,22.6
O=C(/C=C/c1ccc(O)cc1)c1ccccc1,94.6*,-42.6,1.8,24.3,1.4,93.4*,14.7,99.3*,102.7*,91.6*,98.5*
CC(=O)Nc1ccc(-c2csc(-c3cccnc3)n2)cc1,26.8,-264.2,7.1,-1.0,40.8,51.4*,24.2,48.3,83.9*,62.0*,11.9
CC(=O)c1sc(NC(=O)c2cccc(C)c2)nc1C,46.9,-12.8,11.6,-5.2,66.7*,62.8*,43.0,60.9*,87.9*,78.5*,23.6
CC(C)NC(=O)COc1nncc2ccccc12,-1.4,0.4,-0.3,1.6,-3.7,-4.7,.,.,.,.,.
Cc1ccc(O)c(N=Nc2ccc(S(=O)(=O)N3CCCC3)cc2)c1,-3.4,18.5,-2.6,2.8,13.6,17.1,.,.,.,.,.
O=C(O)c1ccc(Nc2nc(-c3ccccc3)cs2)cc1,49.8,-72.0,9.9,0.5,84.0*,65.2*,72.4*,70.4*,89.8*,63.3*,80.4*
O=C(O)COc1ccc(/C=C/c2nc(-c3ccccc3O)n[nH]2)cc1,67.0*,-49.5,-3.5,0.8,86.9*,69.1*,84.2*,81.5*,95.8*,71.3*,82.8*
O=C(c1ccccc1F)N1CCN(c2ccc([N+](=O)[O-])c(NCC3CCCO3)c2)CC1 (stereo not given),4.3,23.7,-0.9,-0.9,2.2,53.8*,-12.3,-7.5,-10.1,2.8,-2.4
Cc1ccc2oc(-c3cc(NC(=O)c4ncn[nH]4)ccc3O)nc2c1,-6.6,-43.3,2.9,0.4,-21.5,-12.0,.,.,.,.,.
O=C(CSc1nnc(-c2ccc(O)cc2)n1Cc1ccco1)N1CCc2ccccc2C1,-83.2,0.1,-0.3,0.1,-49.3,-8.0,.,.,.,.,.
C/C(=N\OCc1ccc(C#N)cc1)c1ccccc1,79.4*,4.2,1.6,0.3,88.5*,80.1*,81.7*,86.1*,96.9*,77.1*,68.5*
COc1cccc(CNC(=O)CCC2CCCN(C(=O)c3cc4ccccc4o3)C2)c1 (stereo not given),54.4*,7.3,-5.2,2.3,21.2,52.5*,0.5,62.1*,88.6*,76.1*,58.9*
Cn1ccnc1SCC(=O)c1ccc(O)cc1,25.6,18.3,0.3,0.6,54.7*,40.1,21.3,16.4,66.9*,80.1*,52.5*
COc1ccc(C(=O)Nc2ccc3c(c2)OCCO3)c(OC)c1,.,18.9,.,1.1,.,.,.,.,.,.,.
COc1ccc(C(=O)N/N=C/c2sc3ccccc3c2O)cc1,.,-220.1,14.7,-25.9,.,.,.,.,.,.,.
COc1ccc(-c2cc(O)cc(O)c2)cc1,35.7,10.5,-1.1,0.4,70.4*,59.6*,42.0,36.0,60.4*,32.7,49.5
CC[C@@H](C)C(NC(=O)OC(C)(C)C)c1cn([C@@H](Cc2ccc(O)cc2)C(=O)N2CCN(C(=O)OC(C)(C)C)CC2)nn1 (stereo not given in full),47.8,2.8,11.6,3.8,81.8*,32.7,-1.4,-5.4,-0.2,6.2,6.7
SMILES,SENP8 block-1,SENP8 block-2,HSP90 refold inh,SENP1 inh,SENP6 inh,SENP7 block,SENP8 confirm,SENP6 confirm,SENP7 confirm,Casp3 select,Luc interf
Cc1ccc(Cn2ccnc2C(=O)Nc2ccccc2)cc1,50.7*,4.0,2.4,1.6,78.8*,72.8*,4.4,-0.2,46.6,8.8,22.2
c1coc(C2=Nc3cccc4cccc(c34)N2)c1,13.6,35.7,-0.4,0.0,50.0*,5.0,-21.5,-5.7,-9.1,-7.7,-3.2
O=C(CSc1ncccc1-c1nc2ccccc2[nH]1)N1CCc2ccccc21,-11.0,-178.6,11.2,-4.8,-0.3,55.4*,4.3,-2.3,16.0,11.4,5.6
Oc1ccccc1-c1n[nH]c(-c2ccccc2O)n1,.,-84.9,.,0.9,.,.,.,.,.,.,.
CCOC(=O)N1CCN(Cc2ccc3c(c2)OCO3)CC1,-13.5,15.6,-0.4,1.2,-0.5,6.7,.,.,.,.,.
O=C(Nc1ccc2c(c1)OCO2)c1cc(Cl)ccn1,77.0*,3.5,.,3.7,84.5*,80.9*,80.7*,80.1*,96.4*,88.4*,16.0
CCOc1ccc(/C=N/NC(=O)c2ccoc2C)cc1OC,64.2*,6.4,13.7,1.4,81.1*,75.0*,81.9*,80.3*,93.3*,92.6*,79.7*
Cc1ccsc1C(=O)Nc1nccs1,50.8*,2.2,-2.2,-4.4,63.8*,63.1*,58.5*,57.2*,86.1*,85.5*,52.0*
